Assay outcomes as filed in PubChem.
Kir21 block – inhibitors of mouse Kir2.1 inward-rectifier potassium channel | HEK293-Kir2.1, FluxOR thallium flux fluorescence; stronger effect = lower value | B-score at 10 µM | actives 0.85% (n = 310,000) | AID 1672;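 active = fluorescence ratio B-score at or below minus 3 SD of library scores, with starting-brightness B-score within 2 SD, cut at about -4.2 in these data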;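 note: channel flux triggered by added potassium and thallium sulfate stimulus; B-score of peak minus minimum fluorescence over baseline after thallium stimulus; more negative B-score means stronger Kir2.1 block with less thallium influx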
hERG protect – shields human hERG channel from block by proarrhythmic agents; activation (rescue from dofetilide block), less the hit threshold, % at 10 µM; Q12809; CHO-hERG, FluxOR thallium flux, dofetilide IC70 present; actives 0.51% (n = 310,000);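 active = activation above the mean of controls blocked by dofetilide plus 5 SD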;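 note: thallium influx through hERG after potassium depolarization seen as dye fluorescence rise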
KCNK3 inh – human KCNK3 channel inhibition, primary screen. actives 0.84% (n = 340,000). AID 602410. B-score at 10 µM. CHO-KCNK3 thallium flux, FluxOR fluorescence; stronger effect = lower value;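 active = B-score under library mean minus 4 SD, starting fluorescence ratio at most library mean plus 5 SD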;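 note: more negative B-score means stronger inhibition of thallium flux through KCNK3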
KCNK9 inh – human KCNK9 channel inhibition | AID 488922 | actives 1.2% (n = 310,000) | HEK293 KCNK9, FluxOR thallium flux fluorescence; stronger effect = lower value | B-score at 10 µM | Q9NPC2;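 active = ratio B-score over 3 SD below the library mean, with starting fluorescence within 5 SD of its mean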;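 note: negative B-score means less thallium flux so channel inhibition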
KCNQ1 act – potentiates or activates the human KCNQ1 potassium channel; actives 0.35% (n = 310,000); B-score at 10 µM; P51787; CHO-K1 KCNQ1, thallium flux FluxOR fluorescence; stronger effect = higher value;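 active = fluorescence ratio B-score, a plate-corrected score, at least three library SD, with initial intensity B-score within 5 SD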
Target sequence (P51787 whole entry, looked up): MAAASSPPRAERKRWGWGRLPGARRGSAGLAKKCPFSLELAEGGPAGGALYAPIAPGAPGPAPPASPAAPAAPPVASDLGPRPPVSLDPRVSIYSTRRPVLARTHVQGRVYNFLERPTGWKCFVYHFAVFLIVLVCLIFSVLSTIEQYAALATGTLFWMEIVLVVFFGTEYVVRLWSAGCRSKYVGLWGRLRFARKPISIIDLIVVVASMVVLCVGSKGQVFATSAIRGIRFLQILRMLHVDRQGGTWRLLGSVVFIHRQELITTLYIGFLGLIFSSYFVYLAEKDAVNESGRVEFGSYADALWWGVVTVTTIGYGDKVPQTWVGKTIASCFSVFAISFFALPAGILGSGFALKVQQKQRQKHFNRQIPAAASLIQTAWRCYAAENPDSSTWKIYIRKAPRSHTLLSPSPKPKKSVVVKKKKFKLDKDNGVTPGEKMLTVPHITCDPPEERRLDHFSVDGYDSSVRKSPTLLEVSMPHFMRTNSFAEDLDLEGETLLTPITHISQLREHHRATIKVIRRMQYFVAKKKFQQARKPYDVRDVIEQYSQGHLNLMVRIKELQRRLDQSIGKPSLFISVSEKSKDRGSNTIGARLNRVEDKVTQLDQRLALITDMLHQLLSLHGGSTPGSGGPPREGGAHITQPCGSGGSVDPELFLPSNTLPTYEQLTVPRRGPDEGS
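System: CHO-K1 cells stably expressing KCNQ1 / Medium: assay buffer for compound exposure, DMSO matched across wells / Reagent: thallium- and potassium-containing depolarizing buffer / Compound: one concentration, matched DMSO / Incubation: 20 min compound pretreatment at room temperature / Measured by: kinetic FluxOR fluorescence, 10 s baseline plus 110 s post-stimulus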
KCNQ1 block – human KCNQ1 channel inhibition; AID 2642; actives 1.3% (n = 310,000); CHO-K1 KCNQ1, FluxOR thallium flux fluorescence; stronger effect = higher value; B-score at 10 µM; P51787;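 active = compounds whose thallium flux B-score, printed positive for inhibition, exceeds three library SD while starting fluorescence stays within three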;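 note: channel opened by potassium depolarization with thallium stimulus after 20 min compound exposure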
KCNK9 block conf – human KCNK9 inhibitor confirmation. shares compounds with KCNK9 inh. HEK293 KCNK9 cells, FluxOR thallium flux fluorescence. inhibition, % at 10 µM. actives 43% (n = 4,900). AID 492992;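 active = thallium signal inhibited by more than 5 SD of the compound-free buffer control wells, on both duplicate plates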
Kir2-1 spec – selectivity of KCNK9 modulators against mouse Kir2.1 | actives 4% (n = 4,900) | inhibition, % at 10 µM | Kir2.1 cells, FluxOR thallium flux fluorescence | shares compounds with KCNK9 inh;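 active = thallium signal drop more than 5 SD beyond the mean of the no-compound control wells, seen in both duplicate plates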;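 note: signal is fluorescence rise after thallium addition divided by baseline fluorescence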
HEK293 Tl ctr – second counter-screen for KCNK9 modulators: effect in non-induced cells; non-induced KCNK9-HEK293, FluxOR thallium flux; shares compounds with KCNK9 inh; inhibition, % at 10 µM; actives 40% (n = 4,900);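 active = thallium signal drop beyond 5 SD of the untreated control mean, on both duplicate plates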
Each line names hits and unclear results; the compound was inactive in the other large screens (follow-up assays come after a bar, where shown). An excerpt weighted towards active compounds, which were near 3.7% of everything screened.

COc1ccc(-c2csc(N(Cc3ccco3)C(=O)c3cccs3)n2)cc1	KCNK9 inh -9.4 | KCNK9 block conf 50% | Kir2-1 spec inactive | HEK293 Tl ctr 40%
CC(C)P(=O)(c1cccc(C(=O)O)c1)C(C)C	none
CCOC(=O)[C@@H]1[C@H]2COc3ccc(Br)cc3[C@H]2N2C(=O)N(c3cccc(Cl)c3)C(=O)[C@]12C	KCNK9 inh -11 | KCNK9 block conf 73% | Kir2-1 spec inactive | HEK293 Tl ctr 28%
CCCCCCCCC[n+]1cccc2c3ccccc3ccc21	Kir21 block -10.4, KCNK9 inh -17.4 | KCNK9 block conf 70.5% | Kir2-1 spec 89.5% | HEK293 Tl ctr 30.0%
Cc1ccc(S(=O)(=O)c2c(C)nn(C(C)(C)C)c2OC(=O)C(C)C)cc1	none
Cc1ccc(-c2nc(NC(=O)CSc3cc(C)c4ccccc4n3)ns2)cc1	none
CCOc1cc(CNc2ccc(Br)cc2)cc(Br)c1OCC(=O)NC(C)(C)C	KCNK9 inh -9.18 | KCNK9 block conf 47.0% | Kir2-1 spec inactive | HEK293 Tl ctr 40.5%
CCOc1ccc(N2C(=O)c3cccnc3C2Nc2ccc(C)cc2)cc1 (stereo not drawn)	none | KCNK9 block conf inactive | Kir2-1 spec inactive | HEK293 Tl ctr inactive
Cn1c2ccccc2c(=O)c2cc(C#Cc3ccc(N)cc3)ccc21	KCNK9 inh -8.5 | KCNK9 block conf 38% | Kir2-1 spec inactive | HEK293 Tl ctr 26%
O=S(=O)(NC(=S)c1ccccc1)c1ccc(F)cc1	none
Cc1ccccc1-c1cccc([C@@H]2C[C@H]3C(CN2)CON3C)c1 (stereo partly drawn)	none (no result: Kir21 block, hERG protect, KCNK9 inh, KCNQ1 act, KCNQ1 block)
CCOC(=O)c1cc2sccc2n1CC(=O)O	none
O=C1CC2(CCN(C(=O)c3cccc(Br)c3)CC2)Oc2ccccc21	none
Cc1ccc(NC(=O)CSc2ccccc2NC(=O)c2ccccc2Cl)cc1Cl	KCNK9 inh -9.7 | KCNK9 block conf 56% | Kir2-1 spec inactive | HEK293 Tl ctr inactive
Cc1ccc(S(=O)(=O)N2CCN(C3CC(=O)N(Cc4ccccc4)C3=O)CC2)cc1C (stereo not drawn)	none
CCNc1nc(NC(C)C)nc(SCCOC(=O)c2ccccc2)n1	none
Cc1ccc(NC(=O)CSc2ccccc2NC(=O)c2ccccc2)cc1Cl	none
CCc1ccccc1NC(=O)CN(C)C(=O)COC(=O)c1c(Cl)cccc1Cl	none (no result: Kir21 block, hERG protect, KCNK9 inh, KCNQ1 act, KCNQ1 block)
Cc1ccc2c(c1)N(CC(=O)NCCc1ccccc1)C(=O)c1cccnc1O2	none | KCNK9 block conf inactive | Kir2-1 spec inactive | HEK293 Tl ctr inactive
COc1ccc2nc(SCC(=O)Nc3ccc4c(c3)CCC4)[nH]c2c1	none | KCNK9 block conf inactive | Kir2-1 spec inactive | HEK293 Tl ctr inactive
CC(C(=O)NC(=O)NC1CCCCC1)N1CCN(C(c2ccccc2)c2ccccc2)CC1 (stereo not drawn)	none | KCNK9 block conf inactive | Kir2-1 spec inactive | HEK293 Tl ctr inactive
O=C(c1cc(Cl)ccc1F)N1CCCC(Nc2ccc3c(c2)OCCO3)C1 (stereo not drawn)	none | KCNK9 block conf inactive | Kir2-1 spec inactive | HEK293 Tl ctr inactive
Cc1nnc(NC(=O)CSc2nnnn2Cc2ccccc2)s1	none
CC(C)Nc1nc(NC(C)C)nc(SCCOC(=O)Nc2ccc(Cl)cc2Cl)n1	none | KCNK9 block conf inactive | Kir2-1 spec inactive | HEK293 Tl ctr inactive
